ChEMBL document CHEMBL5030521, “Design, Synthesis, and Characterization of Novel sn-1 Heterocyclic DAG-Lactones as PKC Activators” (J Med Chem, 2021)
Active and inactive are the calls of the source.

Assays:
[1] = biological target: T1, Protein kinase C alpha type (Homo sapiens, UniProt P17252); assay: Displacement of [3H]-PDBu from recombinant human PKCalpha at 30 uM by scintillation counter method relative to control
Method in brief: (§1)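 Competition of 2 nM [3H]PDBu by test ligand at a single fixed concentration (value in line); 50 mM Tris-HCl pH 7.4, 100 μg/mL porcine brain phosphatidylserine, 5 mg/mL bovine IgG, 0.003% Tx-100, 20 ng/tube enzyme; 0.1 mM Ca2+ for PKCα, 1 mM EGTA for PKCε. 5 min at 37 °C, PEG precipitation, bound and free counted separately; nonspecific with 10 μM cold PDBu; triplicates.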

[2] = biological target: T2, Protein kinase C epsilon type (Homo sapiens) (UniProt Q02156); assay: Activation of GFP-fused PKCepsilon in HeLa cells assessed as translocation of PKCepsilon from cytosol to membrane measured after 30 mins by DAPI staining based fluorescence microscopy; type: subcellular
T2 sequence (whole entry): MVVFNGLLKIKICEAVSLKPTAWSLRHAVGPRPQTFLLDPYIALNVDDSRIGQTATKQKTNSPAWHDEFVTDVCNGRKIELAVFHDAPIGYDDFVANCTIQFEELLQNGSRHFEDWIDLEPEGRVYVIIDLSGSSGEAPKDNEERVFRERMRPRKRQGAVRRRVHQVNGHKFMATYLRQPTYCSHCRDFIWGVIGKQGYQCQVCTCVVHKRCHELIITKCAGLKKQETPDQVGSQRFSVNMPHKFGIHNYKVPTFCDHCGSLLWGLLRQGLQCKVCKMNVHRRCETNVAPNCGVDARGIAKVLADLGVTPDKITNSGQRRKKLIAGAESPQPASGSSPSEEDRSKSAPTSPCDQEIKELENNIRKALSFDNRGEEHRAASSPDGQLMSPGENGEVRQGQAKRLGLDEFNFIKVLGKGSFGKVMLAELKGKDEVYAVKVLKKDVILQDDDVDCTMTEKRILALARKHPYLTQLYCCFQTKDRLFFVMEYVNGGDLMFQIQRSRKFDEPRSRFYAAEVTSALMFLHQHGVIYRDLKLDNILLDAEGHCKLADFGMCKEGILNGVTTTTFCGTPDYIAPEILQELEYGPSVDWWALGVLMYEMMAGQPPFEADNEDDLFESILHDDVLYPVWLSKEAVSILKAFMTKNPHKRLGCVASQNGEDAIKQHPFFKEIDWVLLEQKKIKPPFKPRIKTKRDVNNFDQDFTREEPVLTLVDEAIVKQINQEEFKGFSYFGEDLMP
Method in brief: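 HeLa cells transfected with pEGFP-N1-PKCε, plated on coverslips, serum-starved 24 h after 24 h, then treated 30 min; methanol-fixed, DAPI counterstained, imaged by fluorescence microscopy. Membrane/cytosol ratio from line intensity profiles across ~10–15 cells/group, operator blinded; mean ± SD; PMA 100 nM as control.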

[3] = biological target: T2, Protein kinase C epsilon type (Homo sapiens); assay: Displacement of [3H]-PDBu from recombinant human PKCepsilon at 10 uM by scintillation counter method relative to control; method in brief: as §1
[4] = biological target: T1, Protein kinase C alpha type; assay: Displacement of [3H]-PDBu from recombinant human PKCalpha by scintillation counter method
Method in brief: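 [3H]PDBu (2 nM) competition with increasing ligand in 50 mM Tris-HCl pH 7.4, 100 μg/mL porcine brain phosphatidylserine, 0.1 mM Ca2+ (PKCα), 5 mg/mL bovine IgG, 0.003% Triton X-100, 20 ng enzyme/tube; nonspecific with 10 μM PDBu. 37 °C 5 min, PEG precipitation, bound and free counted by scintillation. Triplicates; Ki from ID50; three experiments, mean ± SEM.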

[5] = biological target: T3, Protein kinase C epsilon type (Homo sapiens, UniProt Q02156); assay: Displacement of [3H]-PDBu from recombinant human PKCepsilon by scintillation counter method
T3 sequence (Q02156 whole entry): T2 sequence (whole entry)
Method in brief: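 PKCε with 2 nM [3H]PDBu plus increasing competitor concentrations, in 50 mM Tris-HCl pH 7.4, 100 μg/mL phosphatidylserine, 1 mM EGTA, 5 mg/mL bovine IgG, 0.003% Tx-100, 20 ng/tube enzyme; 37 °C 5 min, then PEG precipitation and counting of pellet and supernatant. Nonspecific binding from 10 μM unlabeled PDBu. Ki derived from competition-curve ID50; mean ± SEM of three experiments, triplicate points.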

A549 [6] = assay: Induction of ruffle formation in human A549 cells transfected with PKCepsilon siRNA at 1 microM incubated for 30 mins using phalloidin-rhodamine staining based microscopic analysis; type: functional, cell-based
Method in brief: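 A549 cells transfected with PKCε siRNA duplexes (two sequences) or nontarget control; 48 h later treated 1 μM for 30 min, formaldehyde-fixed, phalloidin-rhodamine stained; ruffle area/cell by intensity thresholding. Knockdown checked by Q-PCR mRNA and Western blot.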

[7] = biological target: T2, Protein kinase C epsilon type (Homo sapiens); assay: Displacement of [3H]-PDBu from recombinant human PKCepsilon at 30 uM by scintillation counter method relative to control; method in brief: as §1
A549 [8] = assay: Induction of ruffle formation in human A549 cells at 1 microM incubated for 30 mins using phalloidin-rhodamine staining based microscopic analysis; type: functional, cell-based
Method in brief: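 Serum-starved (24 h) A549 cells at low confluence on coverslips treated 30 min at 1 μM; fixed in 4% formaldehyde, F-actin stained with phalloidin-rhodamine, DAPI nuclei. Five random fields scored; ruffle area per cell by intensity thresholding.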

[9] = biological target: T1, Protein kinase C alpha type; assay: Activation of GFP-fused PKCalpha in HeLa cells assessed as […] from cytosol to membrane measured after 30 mins by DAPI staining based fluorescence microscopy; type: subcellular; conditions: filed as activator
Method in brief: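 HeLa cells (5 × 10^4) transfected with pEGFP-N1-PKCα or -PKCε, plated on coverslips; after 24 h serum-starved 24 h, then treated 30 min. Methanol-fixed, DAPI-counterstained, imaged by fluorescence microscopy. Line scans across cytoplasm (~10–15 cells/group) give membrane/cytosol fluorescence ratio; operator blinded; mean ± SD.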

CC(C)=C1CC(CO)(COc2cc(C)on2)OC1=O (centres undefined)
inhibition [1]: 31.3%

Cc1ccc(-c2cn(CC3(CO)C/C(=C\CC(CC(C)C)CC(C)C)C(=O)O3)nn2)cc1 (centres undefined)
Activity [2]: inactive | inhibition [3]: 17%

CC(C)=C1CC(CO)(Cn2nnc(-c3ccccc3)n2)OC1=O (centres undefined)
inhibition [1]: 23.5% | Activity [2]: inactive

Cc1cc(OCC2(CO)C/C(=C\CC(CC(C)C)CC(C)C)C(=O)O2)no1 (centres undefined)
Ki [4]: 79.3 nM | Ki [5]: 33.6 nM | Activity (A549 [6]): inactive

CC(C)CC(C/C=C1\CC(CO)(Cn2nnc(-c3ccccc3)n2)OC1=O)CC(C)C (centres undefined)
inhibition [1]: 37.5% | inhibition [7]: 69.2%

CC(C)CC(C/C=C1\CC(CO)(COC(=O)C(C)(C)C)OC1=O)CC(C)C (centres undefined)
Ki [4]: 23.6 nM | Ki [5]: 1.89 nM | fold change (FC) ([2]; filed as activator): 43 | Activity (A549 [8]): Active | Activity (A549 [6]): inactive

CC(C)=C1CC(CO)(Cn2cc(-c3ccc(C)cc3)nn2)OC1=O (centres undefined)
inhibition [1]: 11.7% | Activity [2]: inactive

CCCCCCCCCCCCCC(=O)O[C@@H]1[C@@H](C)[C@@]2(O)[C@@H](C=C(CO)C[C@]3(O)C(=O)C(C)=C[C@@H]23)[C@@H]2C(C)(C)[C@]12OC(C)=O
Activity [2]: inactive | Activity [9]: Active
